# Compound activity: PubChem BioAssay, several laboratories
# In the library only some 12% were active in any assay of this set; here they are far more common.
# ABCG2 inh = inhibitors of human ABCG2 transporter, ABCB1 counter-screen | Q9UNQ0 | IgMXP3 cells, JC-1 efflux, flow cytometry | inhibition, % at 6.6 µM | actives 0.1% (n = 190,000) | AID 1325;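 active means inhibition above 80%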;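 further: 0% = DMSO and 100% = nicardipine control wells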
# Target sequence (Q9UNQ0 whole entry, looked up): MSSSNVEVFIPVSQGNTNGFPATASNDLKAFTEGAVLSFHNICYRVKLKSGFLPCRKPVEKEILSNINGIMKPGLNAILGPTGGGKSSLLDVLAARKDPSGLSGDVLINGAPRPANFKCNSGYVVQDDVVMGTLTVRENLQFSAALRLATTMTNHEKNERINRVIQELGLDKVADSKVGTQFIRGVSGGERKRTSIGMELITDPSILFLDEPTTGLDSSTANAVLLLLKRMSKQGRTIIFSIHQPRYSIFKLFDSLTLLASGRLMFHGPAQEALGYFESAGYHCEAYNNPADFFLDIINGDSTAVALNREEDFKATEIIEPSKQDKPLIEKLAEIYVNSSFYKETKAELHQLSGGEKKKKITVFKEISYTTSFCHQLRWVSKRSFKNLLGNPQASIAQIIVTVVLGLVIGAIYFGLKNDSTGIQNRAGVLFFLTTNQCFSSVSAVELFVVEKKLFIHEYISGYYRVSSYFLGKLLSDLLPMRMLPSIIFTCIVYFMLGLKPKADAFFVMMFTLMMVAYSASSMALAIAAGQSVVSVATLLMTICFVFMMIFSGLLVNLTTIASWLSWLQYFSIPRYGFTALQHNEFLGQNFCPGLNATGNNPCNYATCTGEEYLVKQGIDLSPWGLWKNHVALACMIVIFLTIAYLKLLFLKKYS
#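 System: two drug-resistant human cell lines, ABCG2 and ABCB1; controls: nicardipine high and DMSO low controls; times: 10 min exposure at 25 °C with rotation, no wash; detection: flow cytometry of retained JC-1 fluorescence; read-out basis: percent efflux inhibition, scaled nicardipine 100% to DMSO 0%; doses: one concentration, 6.6 µM final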
# WT yeast gro inh = growth inhibition of WT yeast, mitochondrial fusion screen; mitochondrial fusion phenotypic screen, WT strain; inhibition, % at 10 µM; actives 2.1% (n = 190,000); AID 1362; in the data active means inhibition above about 58%; tested in S. cerevisiae
# RAM network inh = blocks the yeast RAM network. inhibition, % at 50 µM. actives 1.8% (n = 190,000). S. cerevisiae dse1pr::URA3 reporter, 5-FOA growth OD615, 2 d; analog-sensitive cbk1-as2 kinase mutant strain;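 active means inhibition above a set limit, 3 SD over mean compound inhibition, cut at about 8.4% in these data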;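 further: 0% = DMSO-only wells with no growth and 100% = 10 µM 1-NA-PP1 full growth; inhibition rescues growth on 5-FOA so higher OD means more RAM inhibition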
# ABCB1 inh = blocks JC-1 efflux by human ABCB1 transporter; P08183; CCRF-Adr cells, flow cytometry; inhibition, % at 6.6 µM; actives 0.067% (n = 190,000); AID 1326; in the data active means inhibition above about 40%;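 further: 0% = vehicle and 100% = reference inhibitor; higher value means more JC-1 retained so stronger ABCB1 efflux block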
# L major viab = reduces viability of Leishmania major promastigotes | AID 1063 | inhibition, % at 10 µM | resazurin fluorescence viability | actives 9% (n = 200,000); in the data active means inhibition above about 50%;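 further: promastigotes grown with compound for 44 hours at 28 °C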
# Starred values were filed as active, the others as inactive; x = no result shown.
SMILES,ABCG2 inh,WT yeast gro inh,RAM network inh,ABCB1 inh,L major viab
CCCCCCCOC(=O)c1nc(Cl)c(Cl)c(N)c1Cl,17,85*,4,0,2
N=C1C(c2nc3ccccc3s2)=C(O)CN1NC(=O)c1c[nH]c2ccccc12,0,7,8.5*,0,-7
CCOc1ccc(OCC)c(NS(=O)(=O)c2ccc3c(c2)CCN3C(=O)C2CCC2)c1,15,4,2,1,99*
Cc1cc(C)c2[nH]c(=O)c(CN(Cc3nnnn3C3CCCC3)C3CCCCC3)cc2c1,10,13,0,10,29
CCOc1ccc(NC(=S)NN(C)C(=S)Nc2ccc(OCC)cc2)cc1,2,65*,4,0,-9
Cc1ccc(/C=C2\C(=O)ON=C2c2ccccc2)o1,3,20,1,0,0
COc1cc(NC(=O)c2cccc(C)c2)c(Cl)cc1[N+](=O)[O-],5,1,8,0,-5
CCOC(=O)NCc1cc(-c2nn(C)c(=O)c3ccccc23)ccc1C,12,34,0,3,1
CC1=CS(=O)(=O)CC1SC(=S)N(C)C1CCS(=O)(=O)C1 (stereo not given),1,6,1,0,-1
CCOC(=O)c1cnc(Nc2nc3ccccc3o2)nc1CSc1ncccn1,x,x,x,x,-2
Cc1cnccc1CN(C)Cc1cn(C)nc1-c1cccc(Cl)c1,2,16,0,-2,8
COC(=O)CC1C(=O)NCCN1C(=O)CSc1nc2ccccc2s1 (stereo not given),0,-12,1,-1,-5
Oc1c(CN2CCOCC2)cc(COCc2ccccc2)c2cccnc12,11,-13,0,0,100*
Cc1cc(Br)ccc1OCCCCN1CCC(C)CC1,6,18,2,0,100*
COc1ccc(C(c2nnnn2Cc2ccccc2)N2CCN(C(=O)c3ccco3)CC2)cc1 (stereo not given),2,3,2,1,58*
CCOC(=O)c1sc2nc(CN3CCCCC3)nc(Cl)c2c1C,0,-16,2,0,5
CC(C)[C@H](Nc1ccc(S(=O)(=O)N2CCOCC2)cc1[N+](=O)[O-])C(=O)OCC(=O)N(C(C)C)C(C)C,8,-2,1,9,82*
CC(/C=C1\N=C(SCc2ccccc2)SC1=O)=C\c1ccccc1,0,-9,9.9*,0,-2
CCn1c2ccccc2c2cc(NC(=O)CSc3nnc(-c4cccc(F)c4)o3)ccc21,-2,x,3,0,4
Cc1ccc(-c2nc3ncccc3o2)cc1NC(=O)Cc1ccc(Cl)cc1,9,8,1,1,-6
Cc1nn(Cc2ccc(Cl)c(Cl)c2)c(C)c1NC(=O)c1cn(-c2ccccc2)nc1-c1ccccc1,8,15,2,1,77*
COC(=O)CCc1nc2cc(Cl)ccc2n(Cc2ccccc2)c1=O,1,3,0,1,3
O=c1c2ccccc2nnn1CCO,3,-10,2,1,-4
CC(C)NC(=S)N1CCN(c2ncccn2)CC1,20,-14,1,1,-5
O=C(C[n+]1cc(-c2ccc(F)cc2)n2c1CCC2)N1c2ccccc2Sc2ccccc21,1,-12,0,1,91*
SMILES,ABCG2 inh,WT yeast gro inh,RAM network inh,ABCB1 inh,L major viab
CCN1CCc2c(OCc3ccccc3)cccc2C1=O,41,-23,-1,1,-9
COCC(=O)OCC(=O)Nc1ccccc1-c1ccccc1,-2,-9,0,0,8
CCCCCn1c(=O)c(F)cn(Cc2ccc(OC)c([N+](=O)[O-])c2)c1=O,28,7,-1,5,5
Cc1nn(C)c(Cl)c1S(=O)(=O)N1CCC(CO)(CCc2ccccc2)CC1,2,-18,-1,1,-2
COc1cc2cc(CN(CCc3ccccc3C)C(=S)NCCCN3CCOCC3)c(=O)[nH]c2cc1OC,8,2,0,9,8
CCOC(=O)c1sc(NC(=O)C(C)Sc2nc(N)cc(=O)[nH]2)nc1C (stereo not given),-1,-5,2,-1,-6
COc1ccc(C(=O)Nc2ccc(C)cc2C(=O)c2ccccc2)cc1,5,22,4,0,99*
CCc1ccc2[nH]c(=O)c(CN(Cc3ccc4c(c3)OCO4)Cc3nnnn3C3CCCC3)cc2c1,1,31,7,1,97*
FC(F)Oc1ccccc1/C=N/n1cnc2ccccc21,12,13,1,1,-7
C=C(C)c1cccc(C(C)(C)NC(=O)Nc2ccc(Cl)cn2)c1,19,74*,11*,1,23
Cc1cc(Br)cc2c(C(=O)Nc3c(C)n(C)n(-c4ccccc4)c3=O)cc(-c3cccs3)nc12,-3,22,7,-1,69*
Cc1ccc(N2C(=O)C(NC(=O)c3ccccc3)(C(F)(F)F)C3=C2CC(C)(C)CC3=O)cc1 (stereo not given),2,0,3,1,89*
CC(=NCCc1c(C)[nH]c2ccc(C)cc12)C1=C(O)CC(c2ccccc2)CC1=O (stereo not given),-7,15,3,0,98*
COc1ccc2nc(NC(=O)c3cc(S(=O)(=O)N4CCOCC4)ccc3C)sc2c1,4,15,8,0,56*
S=c1[nH]nc(C23CC4CC(CC(C4)C2)C3)n1Cc1ccco1,13,40,0,1,6
CCc1ccc(-c2nc(CN3CCC(C(=O)N4CCN(c5ccccc5)CC4)CC3)c(C)o2)cc1,1,66*,1,3,82*
COCCNC(=O)Cn1cc(C(=O)c2ccco2)c2ccccc21,14,-10,1,-1,0
O=C(NNc1c(F)c(F)cc(F)c1F)c1cc2ccccc2oc1=O,0,-4,3,0,-4
Cc1cc(C)n2nc(CC(=O)NCc3ccccc3Cl)nc2n1,5,-14,1,1,-7
COc1ccc(OC)c(NC(=O)COC(=O)/C=C/c2c(C)nn(C3CCS(=O)(=O)C3)c2Cl)c1 (stereo not given),34,14,4,1,2
COc1ccc(-c2cc(=O)n(CCC#N)[nH]2)cc1,-4,-17,1,1,96*
Cc1nn(CCc2nc(-c3ccco3)cs2)c2[nH]c(=O)cc(C(F)(F)F)c12,3,22,3,0,-12
CN(CC(=O)Nc1cccc([N+](=O)[O-])c1)S(=O)(=O)c1ccccc1,28,18,7,1,0
COc1cc(CNC2CCCC2)cc(Cl)c1OCc1ccccc1F,6,-25,0,2,100*
COc1ccc(NC(=O)Cc2ccc(C)cc2)c([N+](=O)[O-])c1,28,-7,2,2,91*
Cc1cccc(C)c1NC(=S)N(CCCN1CCCCC1)Cc1ccco1,-4,-2,1,12,-3
Brc1cccc(OCCN2CCCCC2)c1,-1,-8,1,-2,96*
